Assays:
Renin [1] = molecular target: T1, Renin (Homo sapiens, UniProt P00797); assay: In vitro inhibition of human plasma renin.; assay type: cell-free
T1 sequence (P00797 whole entry): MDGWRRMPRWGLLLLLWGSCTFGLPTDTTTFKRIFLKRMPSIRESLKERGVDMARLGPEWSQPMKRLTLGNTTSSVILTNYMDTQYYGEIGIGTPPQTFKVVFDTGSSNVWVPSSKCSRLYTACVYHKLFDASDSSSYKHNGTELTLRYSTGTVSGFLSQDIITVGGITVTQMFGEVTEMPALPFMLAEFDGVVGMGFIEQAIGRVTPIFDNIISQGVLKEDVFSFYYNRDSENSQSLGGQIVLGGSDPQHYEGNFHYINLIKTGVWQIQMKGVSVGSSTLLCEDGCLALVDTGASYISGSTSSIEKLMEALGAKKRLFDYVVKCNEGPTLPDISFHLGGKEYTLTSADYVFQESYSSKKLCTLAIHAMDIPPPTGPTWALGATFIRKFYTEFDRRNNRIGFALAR
Procedure, shortened: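 Renin activity was measured in human plasma at pH 7.4, and the result is reported as IC50 in nM.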

Renin [2] = molecular target: T1, Renin; assay: In vitro inhibition of purified human renal renin.
Procedure, shortened: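 The enzyme was human renal renin, purified and tested at pH 6.0. The read-out is IC50 in nM.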

Pepsin A (Sus scrofa) = Pepsin A (Sus scrofa) (UniProt P00791); assay: Percent inhibition against porcine pepsin at a concentration of 1 x 10 e-5 M and pH 2
Cathepsin D (Bos taurus) [3] = molecular target: T2, Cathepsin D (Bos taurus) (UniProt P80209); assay: Percent inhibition against bovine Cathepsin D at a concentration of 1 x 10 e-5 M and pH 3
T2 sequence (whole entry): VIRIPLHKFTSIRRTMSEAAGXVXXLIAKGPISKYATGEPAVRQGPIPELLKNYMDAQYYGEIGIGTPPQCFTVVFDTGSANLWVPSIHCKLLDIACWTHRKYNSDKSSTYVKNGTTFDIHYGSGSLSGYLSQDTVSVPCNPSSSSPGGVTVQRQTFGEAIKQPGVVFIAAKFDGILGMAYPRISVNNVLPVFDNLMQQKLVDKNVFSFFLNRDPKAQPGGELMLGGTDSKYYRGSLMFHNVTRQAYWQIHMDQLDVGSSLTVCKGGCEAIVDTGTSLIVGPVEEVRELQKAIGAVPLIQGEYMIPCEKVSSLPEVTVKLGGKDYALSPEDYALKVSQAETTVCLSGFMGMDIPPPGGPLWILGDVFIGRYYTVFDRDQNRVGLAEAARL

Cathepsin D (Bos taurus) [4] = molecular target: T2, Cathepsin D (Bos taurus); assay: Percent inhibition against bovine cathepsin D at a concentration of 1 x 10 e-5 M and pH 3

Sequence of Pepsin A (Sus scrofa) (P00791 60-385 limits assumed): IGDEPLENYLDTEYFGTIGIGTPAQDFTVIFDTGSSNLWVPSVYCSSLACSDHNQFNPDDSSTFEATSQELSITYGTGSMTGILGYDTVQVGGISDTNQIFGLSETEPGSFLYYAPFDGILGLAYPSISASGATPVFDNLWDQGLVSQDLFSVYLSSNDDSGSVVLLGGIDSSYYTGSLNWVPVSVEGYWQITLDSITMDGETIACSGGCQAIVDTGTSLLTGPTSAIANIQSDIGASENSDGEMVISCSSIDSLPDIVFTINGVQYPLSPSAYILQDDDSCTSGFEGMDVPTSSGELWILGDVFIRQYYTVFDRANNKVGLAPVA

SMILES	IC50 (Renin [1])	IC50 (Renin [2])	inhibition (Pepsin A (Sus scrofa))	inhibition (Cathepsin D (Bos taurus) [3])	inhibition (Cathepsin D (Bos taurus) [4])
CC(C)(C)OC(=O)N[C@@H](Cc1ccccc1)C(=O)N[C@@H](Cc1cnc[nH]1)C(=O)N[C@@H](CC1CCCCC1)[C@@H](O)[C@@H]1CNC(=O)O1	25 nM	4.7 nM			
CC(C)ON1C[C@@H]([C@H](O)[C@H](CC2CCCCC2)NC(=O)[C@H](Cc2c[nH]cn2)NC(=O)[C@H](Cc2ccccc2)NC(=O)OC(C)(C)C)OC1=O	26 nM	1.4 nM			
CON1C[C@@H]([C@H](O)[C@H](CC2CCCCC2)NC(=O)[C@H](Cc2cnc[nH]2)NC(=O)[C@H](Cc2ccccc2)NC(=O)OC(C)(C)C)OC1=O	9.2 nM	0.9 nM			
C[C@@H]1CO[C@H]([C@H](O)[C@H](CC2CCCCC2)NC(=O)[C@H](Cc2c[nH]cn2)NC(=O)[C@H](Cc2ccccc2)NC(=O)OC(C)(C)C)C1	3 nM	1.2 nM	2%	9%	
CC(C)(C)OC(=O)N[C@@H](Cc1ccccc1)C(=O)N[C@@H](Cc1cnc[nH]1)C(=O)N[C@@H](CC1CCCCC1)[C@@H](O)[C@@H](O)CNC=O	63 nM	8 nM			
C[C@H]1C[C@@H]([C@H](O)[C@H](CC2CCCCC2)NC(=O)[C@H](Cc2c[nH]cn2)NC(=O)[C@H](Cc2ccccc2)NC(=O)OC(C)(C)C)OC1=O	2.3 nM	0.32 nM			
CCN1C[C@@H]([C@H](O)[C@H](CC2CCCCC2)NC(=O)[C@H](Cc2cnc[nH]2)NC(=O)[C@H](Cc2ccccc2)NC(=O)OC(C)(C)C)NC1=O	11 nM	1.2 nM			
CC(C)(C)OC(=O)N[C@@H](Cc1ccccc1)C(=O)N[C@@H](Cc1c[nH]cn1)C(=O)N[C@@H](CC1CCCCC1)[C@@H](O)[C@@H]1CN(CCO)C(=O)O1	7.4 nM	0.7 nM			
C=C1C[C@@H]([C@H](O)[C@H](CC2CCCCC2)NC(=O)[C@H](Cc2c[nH]cn2)NC(=O)[C@H](Cc2ccccc2)NC(=O)OC(C)(C)C)OC1=O	21 nM	0.71 nM			
CCN1C[C@@H]([C@H](O)[C@H](CC2CCCCC2)NC(=O)[C@H](Cc2cnc[nH]2)NC(=O)[C@H](Cc2ccccc2)NC(=O)OC(C)(C)C)OC1=O	2.8 nM	0.63 nM			
CCCN1C[C@@H]([C@H](O)[C@H](CC2CCCCC2)NC(=O)[C@H](Cc2cnc[nH]2)NC(=O)[C@H](Cc2ccccc2)NC(=O)OC(C)(C)C)OC1=O	12 nM	1 nM			
CC(C)(C)OC(=O)N[C@@H](Cc1ccccc1)C(=O)N[C@@H](Cc1c[nH]cn1)C(=O)N[C@@H](CC1CCCCC1)[C@@H](O)[C@@H]1CCNC(=O)O1	29 nM	3.1 nM			
CCON1C[C@@H]([C@H](O)[C@H](CC2CCCCC2)NC(=O)[C@H](Cc2cnc[nH]2)NC(=O)[C@H](Cc2ccccc2)NC(=O)OC(C)(C)C)OC1=O	17 nM	1.3 nM			
CON1C[C@@H]([C@H](O)[C@H](CC2CCCCC2)NC(=O)[C@H](Cc2c[nH]cn2)NC(=O)[C@H](Cc2ccccc2)NC(=O)OC(C)(C)C)OC1=O			0%		0%
CC(C)(C)OC(=O)N[C@@H](Cc1ccccc1)C(=O)N[C@@H](Cc1c[nH]cn1)C(=O)N[C@@H](CC1CCCCC1)[C@@H](O)[C@@H](O)CN=[N+]=[N-]			0%	0%	
CC(C)(C)OC(=O)N[C@@H](Cc1ccccc1)C(=O)N[C@@H](Cc1cnc[nH]1)C(=O)N[C@@H](CC1CCCCC1)[C@@H](O)[C@@H](O)CN=[N+]=[N-]	9 nM				
CC(C)(C)OC(=O)N[C@@H](Cc1ccccc1)C(=O)N[C@@H](Cc1cnc[nH]1)C(=O)N[C@@H](CC1CCCCC1)[C@@H](O)[C@@H]1CC(C)(C)C(=O)O1	2.8 nM	0.89 nM			
CC(C)C[C@H](O)[C@H](O)[C@H](CC1CCCCC1)NC(=O)[C@H](Cc1c[nH]cn1)NC(=O)[C@H](Cc1ccccc1)NC(=O)OC(C)(C)C			0%	0%	
CCN1C[C@@H]([C@H](O)[C@H](CC2CCCCC2)NC(=O)[C@H](Cc2c[nH]cn2)NC(=O)[C@H](Cc2ccccc2)NC(=O)OC(C)(C)C)OC1=O			0%		21%
CC(C)N1C[C@@H]([C@H](O)[C@H](CC2CCCCC2)NC(=O)[C@H](Cc2cnc[nH]2)NC(=O)[C@H](Cc2ccccc2)NC(=O)OC(C)(C)C)OC1=O	8.2 nM	0.84 nM			
CN1C[C@@H]([C@H](O)[C@H](CC2CCCCC2)NC(=O)[C@H](Cc2c[nH]cn2)NC(=O)[C@H](Cc2ccccc2)NC(=O)OC(C)(C)C)OC1=O	8.8 nM	1.4 nM			
CC(C)CN1C[C@@H]([C@H](O)[C@H](CC2CCCCC2)NC(=O)[C@H](Cc2cnc[nH]2)NC(=O)[C@H](Cc2ccccc2)NC(=O)OC(C)(C)C)OC1=O	21 nM	3 nM			
CON1CC([C@H](O)[C@@H](CC2CCCCC2)NC(=O)[C@H](Cc2c[nH]cn2)NC(=O)[C@H](Cc2ccccc2)NC(=O)OC(C)(C)C)OC1=O (single isomer, unassigned)		43 nM			
CCN1C[C@@H]([C@H](O)[C@H](CC2CCCCC2)NC(=O)[C@H](Cc2cnc[nH]2)NC(=O)[C@H](Cc2ccccc2)NC(=O)OC(C)(C)C)NS1(=O)=O	13 nM	1.4 nM			
